For orientation: IC50 means the midpoint of a concentration-inhibition curve. What is called inhibition is how much of the control response was suppressed.

Each structure is given as a SMILES string. Calls of active or inactive are those of the source. The calls are words filed in the database; no cut-off is given here.

This note sets out measurements from ChEMBL document CHEMBL3286352, “Dimeric flavonoids from Arrabidaea brachypoda and assessment of their anti-Trypanosoma cruzi activity” (J Nat Prod, 2014).

In series [1] the test system is Mus musculus. The series can be described thus: Toxicity in BALB/c mouse infected with blood stage trypomastigote form of Trypanosoma cruzi Y at 100 mg/kg, po qd administered for 5 days measured during compound treatment. More on the design: dose 100 mg/kg, route oral. The conditions noted are these: in vivo, 120 h. In kind it is organism-based. The gist of the method:
(§1)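 Female BALB/c mice, 6–8 weeks, infected ip with 10^4 bloodstream Y trypomastigotes, six per group. From day 5, oral dosing once daily for five days, vehicle saline with 20% DMSO; untreated infected group got vehicle. Motile parasites counted in 5 μL tail-vein fresh blood. Survival checked daily to day 30. Means ± SEM.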

Series [2] can be described thus: Cytotoxicity against BALB/c mouse peritoneal macrophages after 72 hrs by AlamarBlue assay. In kind it is cell-based, Peritoneal macrophage cell. The settings on record: read-out: LC50. Put shortly: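 Peritoneal exudate macrophages from BALB/c mice, 1 × 10^5 cells/well in phenol-red-free RPMI-1640 with 10% FBS and 50 μg/mL gentamycin, pre-incubated 24 h at 37 °C, 5% CO2. Compounds from DMSO stocks diluted in medium, five concentrations 0.24–20 μM in triplicate, 72 h. AlamarBlue added over 10 h, read at 570/600 nm. LC50 from three independent experiments, mean ± SD.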
A general note: Alamar Blue is a resazurin reagent that responds to reducing activity.

In series [3] the test system is Trypanosoma cruzi. Put plainly: Antitrypanosomal activity against amastigote stage of Trypanosoma cruzi Y in BALB/c mouse peritoneal macrophages assessed as reduction of number of intracellular parasites per 100 cells after 4 days by hematoxylin/eosin staining-based optical microscopic analysis. The format is functional, organism-based. The conditions noted are these: 96 h. Put shortly:
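Macrophages plated 2 × 10^5 per well on coverslips in RPMI + 10% FBS for 24 h, infected with trypomastigotes at 10 parasites per macrophage for 2 h, then washed. Compounds at five concentrations, 0.12–10 μM, in triplicate for 6 h. Medium replaced, 4 days further culture. Coverslips fixed in absolute alcohol. IC50 taken as concentration halving amastigotes per 100 macrophages; mean ± SD of three independent experiments.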

Series [4] has as its system Trypanosoma cruzi. The series can be described thus: Antitrypanosomal activity against trypomastigote stage of Trypanosoma cruzi Y assessed as living parasites level after 24 hrs by Neubauer chamber analysis. The format is functional, organism-based. The gist of the method:
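Y trypomastigotes from LLC-MK2 culture supernatants, 4 × 10^5 per well. Five concentrations, 0.24–20 μM, from DMSO stocks diluted in medium. Incubated 24 h at 37 °C, 5% CO2. Live parasites counted and compared with untreated culture. Run in triplicate, at least three independent experiments. IC50 as mean ± SD.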

Series [5] has as its target Cruzipain (Trypanosoma cruzi) (UniProt P25779). The series can be described thus: Inhibition of recombinant Trypanosoma cruzi cruzain at 25 uM preincubated for 10 mins followed by substrate addition measured after 10 mins relative to control. Put shortly: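 Recombinant cruzain activated in 0.1 M acetate buffer pH 5.5 with 5.5 mM DTT, adjusted to 0.1 μM. Enzyme in phosphate buffer with 0.01% Triton. Preincubated with compound 10 min at 35 °C, then fluorogenic substrate added for 10 min. Inhibition % = 100 − (A1/A × 100) against cruzain plus substrate RFU. Triplicate; E-64c as standard.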

Series [6] deals with Trypanosoma cruzi. Put plainly: Antitrypanosomal activity against blood stage trypomastigote form of Trypanosoma cruzi Y infected in BALB/c mouse assessed as reduction of blood parasitemia at 100 mg/kg, po qd administered for 5 days relative to control. The format is functional. More on the design: scale not given: the % may be the effect or the level left. The gist of the method:
as §1

In series [7] the test system is Trypanosoma cruzi. The series can be described thus: Antitrypanosomal activity against blood stage trypomastigote form of Trypanosoma cruzi Y infected in BALB/c mouse assessed as reduction of mortality at 100 mg/kg, po qd administered for 5 days measured for 30 days. More on the design: dose 100 mg/kg. The format is functional, organism-based. Put shortly: as §1

The test system of series [8] is Trypanosoma cruzi. Put plainly: Antitrypanosomal activity against trypomastigote stage of Trypanosoma cruzi Y infected in BALB/c mouse peritoneal macrophages assessed as inhibition of host cell invasion at 10 uM after 2 hrs by hematoxylin/eosin staining-based optical microscopic analysis. The format is functional, organism-based. The gist of the method: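 Macrophages at 1 × 10^5 per well on coverslips in RPMI + 10% FBS for 24 h. Infected with trypomastigotes at 100 per macrophage and treated at 10 μM, with amphotericin B 10 μM as reference. Incubated 2 h at 37 °C, washed, then 2 h more in medium. Fixed in absolute alcohol. Percentage of infected macrophages counted after H&E.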

Cruzipain (Trypanosoma cruzi), sequence (P25779 123-467 limits assumed): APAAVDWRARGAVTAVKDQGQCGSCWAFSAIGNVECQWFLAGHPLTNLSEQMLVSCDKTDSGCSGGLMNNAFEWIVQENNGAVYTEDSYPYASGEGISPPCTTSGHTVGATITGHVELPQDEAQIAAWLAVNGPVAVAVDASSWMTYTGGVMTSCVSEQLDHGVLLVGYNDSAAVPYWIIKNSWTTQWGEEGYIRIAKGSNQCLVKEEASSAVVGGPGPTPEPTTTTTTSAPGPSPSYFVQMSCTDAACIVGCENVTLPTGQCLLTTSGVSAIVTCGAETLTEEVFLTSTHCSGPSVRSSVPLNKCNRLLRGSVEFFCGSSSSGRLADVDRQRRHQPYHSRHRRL

As to `COc1ccc(/C=C/[C@@H]2c3c(OC)cc(O)cc3O[C@H]3c4c(OC)cc(O)cc4O[C@H](c4ccccc4)[C@@H]23)cc1`, the figures for the Activity result in series [1] and in series [6] were “Non-toxic” and 92%, respectively. Besides, in series [2], the CC50 at 72 h was determined as 15.6 µM. For the same molecule, the IC50 in series [3] was found to be 6 µM; in series [4], 5.3 µM. Moreover, the inhibition in series [5] amounted to 0%. In addition, in series [7], the outcome was Active. Further, in series [8], the inhibition result is “Active”.
Turning to `CC(C)CCNC(=O)[C@H](CC(C)C)NC(=O)[C@H]1O[C@@H]1C(=O)O`, the inhibition in series [5] came to 100%.
`COc1cc(O)cc2c1[C@@H](/C=C/c1ccc(O)cc1)[C@@H]1[C@@H](c3ccccc3)Oc3cc(O)cc(OC)c3[C@@H]1O2`: the CC50 at 72 h in series [2] is over 20 µM. The IC50 in series [3] and in series [4] was over 20 µM throughout. Also, in series [5], the inhibition was 0%.
Turning to `CN(C)c1ccc(C(=C2C=CC(=[N+](C)C)C=C2)c2ccc(N(C)C)cc2)cc1` [GENTIAN VIOLET], the CC50 at 72 h in series [2] came out at 0.48 µM.
`O=C(Cn1ccnc1[N+](=O)[O-])NCc1ccccc1` [BENZNIDAZOLE]: the CC50 at 72 h in series [2] was over 20 µM. For the same molecule, the IC50 in series [4] turned out to be 11.3 µM. Moreover, the Activity in series [6] came to 99%. Further, the inhibition result in series [8] was “Active”.
In the case of `COc1cc(O)cc2c1[C@@H](/C=C/c1ccccc1)[C@@H]1[C@@H](c3ccccc3)Oc3cc(O)cc(OC)c3[C@@H]1O2`, the CC50 at 72 h in series [2] came out at 17.3 µM. The IC50 in series [3] is 6.8 µM; in series [4], 6.6 µM. Also, the inhibition in series [5] turned out to be 0%. Also, in series [8], the inhibition result was “Active”.
